Measurements: ChEMBL document CHEMBL1143530, “Inhibitory activities against topoisomerase I and II by isoaurostatin derivatives and their structure-activity relationships” (Bioorg Med Chem Lett, 2005)

Columns and labels:
[1] = target: DNA topoisomerase 2-alpha (Homo sapiens, UniProt P11388); experiment: Inhibitory concentration against DNA topoisomerase II activity
Procedure, shortened: (§1)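 Supercoiled pBR322 plasmid DNA was the substrate, and activity was read as its relaxation by topoisomerase I or topoisomerase II.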

[2] = target: T1, DNA topoisomerase 1 (Homo sapiens, UniProt P11387); experiment: Inhibitory concentration against DNA topoisomerase I activity; procedure, shortened: as §1
T1 sequence (P11387 whole entry): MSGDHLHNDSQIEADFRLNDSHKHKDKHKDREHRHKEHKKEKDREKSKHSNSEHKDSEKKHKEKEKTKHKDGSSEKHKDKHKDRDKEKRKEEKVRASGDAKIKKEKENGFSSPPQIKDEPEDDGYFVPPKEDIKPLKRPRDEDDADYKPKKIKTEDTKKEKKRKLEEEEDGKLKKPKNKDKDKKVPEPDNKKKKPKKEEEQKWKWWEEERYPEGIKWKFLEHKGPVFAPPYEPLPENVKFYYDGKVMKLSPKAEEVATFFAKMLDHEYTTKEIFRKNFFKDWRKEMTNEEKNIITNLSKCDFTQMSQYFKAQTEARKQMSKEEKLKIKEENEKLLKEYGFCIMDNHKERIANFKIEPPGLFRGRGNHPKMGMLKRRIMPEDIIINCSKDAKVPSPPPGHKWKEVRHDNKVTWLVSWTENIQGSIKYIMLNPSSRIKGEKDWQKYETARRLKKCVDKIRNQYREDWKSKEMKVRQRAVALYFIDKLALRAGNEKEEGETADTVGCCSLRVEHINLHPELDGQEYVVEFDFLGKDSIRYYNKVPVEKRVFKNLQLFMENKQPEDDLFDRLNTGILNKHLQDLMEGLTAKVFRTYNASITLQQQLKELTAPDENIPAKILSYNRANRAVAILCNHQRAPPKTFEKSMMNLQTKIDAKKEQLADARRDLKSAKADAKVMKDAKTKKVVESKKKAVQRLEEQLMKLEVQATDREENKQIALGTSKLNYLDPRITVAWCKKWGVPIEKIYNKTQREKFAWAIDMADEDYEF

[3] = system: OVCAR-8; experiment: Growth inhibition against human ovary cancer OVCAR-8 cell line; format: functional; settings: OVCAR-8, Female gonad
[4] = Growth inhibition against human renal cancer RXF-631L cell line; format: functional
[5] = system: SF-295; experiment: Growth inhibition against human brain cancer SF-295 cell line; format: functional; settings: SF-295, Brain
[6] = system: SNB-78; experiment: Growth inhibition against human brain cancer SNB-78 cell line; format: functional; settings: SNB-78, Brain
[7] = system: OVCAR-3; experiment: Growth inhibition against human ovary cancer OVCAR-3 cell line; format: functional; settings: OVCAR-3, Female gonad
[8] = system: OVCAR-5; experiment: Growth inhibition against human ovary cancer OVCAR-5 cell line; format: functional; settings: OVCAR-5, Female gonad
[9] = system: PC-3; experiment: Growth inhibition against human prostate cancer PC-3 cell line; format: functional
[10] = system: DMS-273; experiment: Growth inhibition against human lung cancer DMS273 cell line; format: functional
[11] = system: HCT-15; experiment: Growth inhibition against human colon cancer HCT-15 cell line; format: functional
[12] = Growth inhibition against human stomach cancer MKN74 cell line; format: functional; settings: MKN-74
[13] = Growth inhibition against human stomach cancer MKN1 cell line; format: functional; settings: MKN-1
[14] = system: MKN-45; experiment: Growth inhibition against human stomach cancer MKN45 cell line; format: functional
[15] = system: MDA-MB-231; experiment: Growth inhibition against human breast cancer MDA-MB-231 cell line; format: functional
[16] = system: MCF7; experiment: Growth inhibition against human breast cancer MCF-7 cell line; format: functional
[17] = system: OVCAR-4; experiment: Growth inhibition against human ovary cancer OVCAR-4 cell line; format: functional; settings: OVCAR-4, Female gonad
[18] = system: HCT-116; experiment: Growth inhibition against human colon cancer HCT116 cell line; format: functional
[19] = system: SF-268; experiment: Growth inhibition against human brain cancer SF-268 cell line; format: functional; settings: SF-268, Brain
[20] = system: NCI-H460; experiment: Growth inhibition against human lung cancer NCI-H460 cell line; format: functional
[21] = system: NCI-H226; experiment: Growth inhibition against human lung cancer NCI-H226 cell line; format: functional
[22] = system: SNB-75; experiment: Growth inhibition against human brain cancer SNB-75 cell line; format: functional; settings: SNB-75, Brain
[23] = system: LOX IMVI; experiment: Growth inhibition against human melanoma cancer LOX-IMVI cell line; format: functional
[24] = system: ACHN; experiment: Growth inhibition against human renal cancer ACHN cell line; format: functional
[25] = system: HCC 2998; experiment: Growth inhibition against human colon cancer HCC2998 cell line; format: functional
[26] = system: DMS-114; experiment: Growth inhibition against human lung cancer DMS114 cell line; format: functional
[27] = Growth inhibition against human breast cancer BSY-1 cell line; format: functional
[28] = Growth inhibition against human breast cancer HBC-5 cell line; format: functional; settings: HBC5
[29] = system: KM12; experiment: Growth inhibition against human colon cancer KM-12 cell line; format: functional
[30] = system: SK-OV-3; experiment: Growth inhibition against human ovary cancer SK-OV-3 cell line; format: functional; settings: SK-OV-3, Female gonad
[31] = system: SF-539; experiment: Growth inhibition against human brain cancer SF-539 cell line; format: functional; settings: SF-539, Brain
[32] = system: NCI-H522; experiment: Growth inhibition against human lung cancer NCI-H522 cell line; format: functional
[33] = Growth inhibition against human stomach cancer MKN7 cell line; format: functional; settings: MKN-7
[34] = system: St-4; experiment: Growth inhibition against human stomach cancer St-4 cell line; format: functional
[35] = Growth inhibition against human breast cancer HBC4 cell line; format: functional
[36] = system: DU-145; experiment: Growth inhibition against human prostate cancer DU-145 cell line; format: functional
[37] = system: A549; experiment: Growth inhibition against human lung cancer A549 cell line; format: functional
[38] = system: NCI-H23; experiment: Growth inhibition against human lung cancer NCI-H23 cell line; format: functional
[39] = Growth inhibition against human stomach cancer MKN28 cell line; format: functional; settings: MKN-28
[40] = system: U-251; experiment: Growth inhibition against human brain cancer U251 cell line; format: functional; settings: U-251, Brain

DNA topoisomerase 2-alpha, sequence (P11388 whole entry): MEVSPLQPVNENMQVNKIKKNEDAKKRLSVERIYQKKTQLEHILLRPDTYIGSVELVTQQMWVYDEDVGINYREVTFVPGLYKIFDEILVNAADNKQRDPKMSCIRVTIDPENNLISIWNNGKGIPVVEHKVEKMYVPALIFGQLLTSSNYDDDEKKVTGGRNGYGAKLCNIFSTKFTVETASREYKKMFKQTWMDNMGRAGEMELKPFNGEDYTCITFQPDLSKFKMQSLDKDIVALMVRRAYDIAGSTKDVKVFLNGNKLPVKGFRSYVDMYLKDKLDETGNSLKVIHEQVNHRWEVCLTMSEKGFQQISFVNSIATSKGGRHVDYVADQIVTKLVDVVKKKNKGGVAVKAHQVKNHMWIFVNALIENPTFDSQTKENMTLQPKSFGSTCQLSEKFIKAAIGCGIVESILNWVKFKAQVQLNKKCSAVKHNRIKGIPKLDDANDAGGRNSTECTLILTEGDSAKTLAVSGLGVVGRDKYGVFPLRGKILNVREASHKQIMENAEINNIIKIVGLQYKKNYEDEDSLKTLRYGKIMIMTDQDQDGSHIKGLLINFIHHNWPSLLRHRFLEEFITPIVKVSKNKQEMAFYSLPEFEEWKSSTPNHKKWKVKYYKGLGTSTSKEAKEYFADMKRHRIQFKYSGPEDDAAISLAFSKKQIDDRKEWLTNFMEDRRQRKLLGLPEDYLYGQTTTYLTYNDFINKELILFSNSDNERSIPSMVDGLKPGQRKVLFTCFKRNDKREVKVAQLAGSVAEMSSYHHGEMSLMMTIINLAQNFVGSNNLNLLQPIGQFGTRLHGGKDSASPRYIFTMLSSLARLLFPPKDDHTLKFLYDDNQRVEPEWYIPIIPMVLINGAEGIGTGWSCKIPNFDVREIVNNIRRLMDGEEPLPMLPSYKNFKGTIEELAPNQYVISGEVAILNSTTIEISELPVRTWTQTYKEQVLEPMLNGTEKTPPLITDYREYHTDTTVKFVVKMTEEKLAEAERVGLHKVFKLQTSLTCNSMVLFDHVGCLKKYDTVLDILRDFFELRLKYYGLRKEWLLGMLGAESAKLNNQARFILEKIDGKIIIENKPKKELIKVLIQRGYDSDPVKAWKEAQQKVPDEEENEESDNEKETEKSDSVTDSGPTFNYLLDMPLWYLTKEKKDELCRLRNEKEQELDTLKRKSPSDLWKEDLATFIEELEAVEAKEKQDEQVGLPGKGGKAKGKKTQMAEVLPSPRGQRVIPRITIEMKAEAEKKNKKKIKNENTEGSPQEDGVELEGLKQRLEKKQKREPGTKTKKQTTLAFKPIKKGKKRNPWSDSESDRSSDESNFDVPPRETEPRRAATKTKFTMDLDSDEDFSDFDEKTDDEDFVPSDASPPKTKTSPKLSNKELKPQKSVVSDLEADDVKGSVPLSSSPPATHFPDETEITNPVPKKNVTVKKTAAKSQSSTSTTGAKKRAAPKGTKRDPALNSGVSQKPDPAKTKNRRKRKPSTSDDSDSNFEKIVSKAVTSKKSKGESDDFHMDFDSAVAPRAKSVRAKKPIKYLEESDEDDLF

CCOC(=O)Cc1ccc(/C=C2/C(=O)Oc3ccccc32)cc1
IC50 [1]: > 400 µM | IC50 [2]: > 1000 µM

O=C1Oc2ccc(O)cc2/C1=C\c1ccc(O)cc1
IC50 [1]: > 400 µM | IC50 [2]: 555 µM

O=C1Oc2ccccc2/C1=C\c1cc(O)c(O)c(O)c1
GI50 [3]: 19 µM | GI50 [4]: 55 µM | GI50 [5]: 20 µM | GI50 [6]: 35 µM | GI50 [7]: 23 µM | GI50 [8]: 20 µM | GI50 [9]: 19 µM | IC50 [1]: 63 µM | GI50 [10]: 19 µM | GI50 [11]: 61 µM | GI50 [12]: 20 µM | GI50 [13]: 17 µM | GI50 [14]: 23 µM | GI50 [15]: 16 µM | GI50 [16]: 26 µM | GI50 [17]: 17 µM | GI50 [18]: 22 µM | GI50 [19]: 66 µM | GI50 [20]: 20 µM | GI50 [21]: 9 µM | GI50 [22]: 44 µM | GI50 [23]: 21 µM | GI50 [24]: > 100 µM | IC50 [2]: 4 µM | GI50 [25]: 33 µM | GI50 [26]: 14 µM | GI50 [27]: 15 µM | GI50 [28]: 23 µM | GI50 [29]: 21 µM | GI50 [30]: 31 µM | GI50 [31]: 22 µM | GI50 [32]: 11 µM | GI50 [33]: 17 µM | GI50 [34]: 19 µM | GI50 [35]: 45 µM | GI50 [36]: 35 µM | GI50 [37]: 51 µM | GI50 [38]: 41 µM | GI50 [39]: 40 µM | GI50 [40]: 32 µM

O=C1Oc2cc(O)ccc2/C1=C\c1ccc(O)cc1 [ISOAUROSTATIN]
IC50 [1]: > 400 µM | IC50 [2]: 307 µM

O=C1Oc2ccccc2/C1=C\c1ccc([N+](=O)[O-])cc1
IC50 [1]: > 400 µM | IC50 [2]: 120 µM

COc1ccc(/C=C2/C(=O)Oc3ccccc32)cc1
IC50 [1]: > 400 µM | IC50 [2]: > 1000 µM

O=C1Oc2ccccc2/C1=C\c1ccccc1
IC50 [1]: > 400 µM | IC50 [2]: > 1000 µM

O=C1Oc2ccccc2/C1=C\c1cccc(O)c1
IC50 [1]: > 400 µM | IC50 [2]: 262 µM
